Test results taken from ChEMBL document CHEMBL1149397, “Trace amine-associated receptor agonists: synthesis and evaluation of thyronamines and related analogues” (J Med Chem, 2006).
Calls of active or inactive are those of the source. The rule behind the calls is not given here.

Columns and labels:
[1] = molecular target: Trace amine-associated receptor 1 (Mus musculus, UniProt Q923Y8); assay: Activity at mouse TAAR1 by measuring cAMP accumulation in HEK293 cells; format: functional, cell-based
Sequence of Trace amine-associated receptor 1 (Mus musculus, UniProt Q923Y8) (Q923Y8 whole entry): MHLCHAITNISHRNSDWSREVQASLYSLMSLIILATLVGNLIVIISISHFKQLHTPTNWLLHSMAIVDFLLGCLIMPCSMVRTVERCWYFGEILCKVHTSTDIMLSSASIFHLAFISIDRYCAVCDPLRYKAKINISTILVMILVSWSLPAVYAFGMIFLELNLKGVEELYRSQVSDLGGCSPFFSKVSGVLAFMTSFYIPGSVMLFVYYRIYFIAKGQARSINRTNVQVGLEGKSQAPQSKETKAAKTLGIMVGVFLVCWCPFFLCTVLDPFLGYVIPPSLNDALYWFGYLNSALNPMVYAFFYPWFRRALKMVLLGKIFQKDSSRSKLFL
Procedure, shortened: (§1)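 HEK293 cells stably transfected with rat or mouse TAAR1, harvested and preincubated in Krebs-Ringer-HEPES with 200 µM IBMX. Then 1 h at 37 °C in KRH with 100 µM IBMX plus test compound, forskolin (10 µM) or DMSO vehicle. cAMP was measured by [³H]cAMP competitive binding after boiling, as % of forskolin control. EC₅₀ came from concentration-response curves, triplicate runs, averaged over experiments.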

[2] = molecular target: Trace amine-associated receptor 1 (Rattus norvegicus, UniProt Q923Y9); assay: Activity at rat TAAR1 by measuring cAMP accumulation in HEK293 cells; format: functional, cell-based; procedure, shortened: as §1
Sequence of Trace amine-associated receptor 1 (Rattus norvegicus, UniProt Q923Y9) (Q923Y9 whole entry): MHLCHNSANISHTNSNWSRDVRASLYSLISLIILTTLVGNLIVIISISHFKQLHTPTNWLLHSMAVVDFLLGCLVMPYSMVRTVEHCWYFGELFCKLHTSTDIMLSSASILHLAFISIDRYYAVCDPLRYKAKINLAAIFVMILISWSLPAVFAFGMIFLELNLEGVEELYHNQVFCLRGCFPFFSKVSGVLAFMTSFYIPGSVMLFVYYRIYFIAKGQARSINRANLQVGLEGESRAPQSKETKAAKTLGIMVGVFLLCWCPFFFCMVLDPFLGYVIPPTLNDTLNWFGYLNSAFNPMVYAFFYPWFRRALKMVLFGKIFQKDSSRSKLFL

[3] = test system: Mus musculus; assay: Hypothermia induction in C57BL/6J mice at 50 mg/kg, ip; format: functional, organism-based; design: dose 50 mg/kg
Procedure, shortened: (§2)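 Male C57BL/6J mice, about 7-10 weeks old, dosed i.p. at 2, 10, 25 or 50 mg/kg. Vehicle was 100% DMSO, or 60-65% DMSO in saline for some compounds. Rectal temperature was taken before dosing and at 30, 60, 120, 180, 240 and 1440 min, with room at 19-21 °C. Groups were 2-4 mice, analysed by two-way ANOVA with Bonferroni post hoc tests (P < 0.05).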

[4] = test system: Mus musculus; assay: Efficacy for hypothermia induction in ip dosed C57BL/6J mice; format: functional; procedure, shortened: as §2

Structure (SMILES) | EC50 [1] | EC50 [2] | Activity [3] | ED50 [4]
NCCc1ccc(Oc2ccc(O)c(I)c2)c(I)c1 | 1000 nM | – | – | –
CNCCc1ccc(Oc2ccc(C(F)(F)F)cc2)c(I)c1 | > 1000 nM | > 1000 nM | – | –
NCCc1ccc(Oc2ccc(O)cc2)cc1 [THYRONAMINE] | 1000 nM | – | – | –
COc1cccc(COc2ccc(CCN)cc2)c1 | 194 nM | 141 nM | – | –
NCCc1ccc(Oc2ccc(O)c(I)c2)cc1 | > 1000 nM | 800 nM | – | –
c1ccc(CNCCc2ccc(OCc3ccccc3)cc2)cc1 | > 1000 nM | > 1000 nM | – | –
NCCc1ccc(OCCCc2ccccc2)cc1 | 102 nM | 89 nM | – | –
Cc1cc(CCN)ccc1Oc1ccc(O)cc1 | 116 nM | 33 nM | Active | –
NCCc1ccc(Oc2ccccc2)c(I)c1 | 35 nM | 2.4 nM | Active | 30 µmol/kg
NCCc1ccc(OCc2ccc([N+](=O)[O-])cc2)cc1 | 21.5 nM | 64 nM | – | –
NCCc1ccc(OCc2ccc(C(F)(F)F)cc2)cc1 | 20.2 nM | 55 nM | – | –
NCCc1cc(I)c(Oc2cc(I)c(O)c(I)c2)c(I)c1 | > 1000 nM | – | – | –
CN(C)CCc1ccc(OCc2ccccc2)cc1 | 192 nM | > 1000 nM | – | –
CNCCc1ccc(OCc2ccccc2)c(I)c1 | 106 nM | 68 nM | – | –
NCCc1ccc(Oc2ccccc2)cc1 | 296 nM | 38 nM | – | –
NCCc1ccc(OCc2ccc(C(F)(F)F)cc2)c(I)c1 | 284 nM | > 1000 nM | – | –
NCCc1ccc(Oc2cc(I)c(O)c(I)c2)cc1 | > 1000 nM | > 1000 nM | – | –
CNCCc1ccc(Oc2ccc(OC)cc2)c(I)c1 | > 1000 nM | 107 nM | – | –
NCCc1cc(I)c(Oc2ccc(O)c(I)c2)c(I)c1 | > 1000 nM | – | – | –

Structure (SMILES) | EC50 [1] | EC50 [2] | Activity [3] | ED50 [4]
CNCCc1ccc(Oc2ccc(O)cc2)c(I)c1 | 221 nM | 18 nM | – | –
NCCc1ccc(OCc2ccccc2)cc1 | 168 nM | 209 nM | – | –
NCCc1ccc(Oc2cc(I)c(O)c(I)c2)c(I)c1 | > 1000 nM | > 1000 nM | – | –
Cc1cc(C)cc(COc2ccc(CCN)cc2)c1 | 98 nM | 137 nM | – | –
NCCc1ccc(OCCc2ccccc2)cc1 | 207 nM | 203 nM | – | –
CNCCc1ccc(OCc2ccc(C(F)(F)F)cc2)cc1 | 12 nM | 61 nM | Active | –
COc1cc(COc2ccc(CCN)cc2)cc(OC)c1 | 123 nM | 333 nM | – | –
OCCc1ccc(Oc2ccc(O)cc2)c(I)c1 | > 1000 nM | > 1000 nM | – | –
NCCc1ccc(OCc2ccc(F)cc2)cc1 | 38.5 nM | 72 nM | – | –
NCCc1ccc(OCc2ccccc2)c(I)c1 | 221 nM | 77 nM | – | –
CCNCCc1ccc(OCc2ccccc2)cc1 | 71 nM | > 1000 nM | – | –
CCCNCCc1ccc(OCc2ccccc2)cc1 | > 1000 nM | > 1000 nM | – | –
NCCc1ccc(OCCCCc2ccccc2)cc1 | 80 nM | 43 nM | – | –
CNCCc1ccc(OCc2ccccc2)cc1 | 54 nM | 119 nM | – | –
CNCCc1ccc(Oc2ccc(F)cc2)c(I)c1 | 32.5 nM | 2.7 nM | Active | –
NCCc1ccc(OCC(=O)c2ccccc2)cc1 | 83 nM | 309 nM | – | –
NCCc1ccc(OCc2c(F)c(F)c(F)c(F)c2F)cc1 | > 1000 nM | > 1000 nM | – | –
CCCCNCCc1ccc(OCc2ccccc2)cc1 | > 1000 nM | > 1000 nM | – | –
NCCc1cc(I)c(Oc2ccc(O)cc2)c(I)c1 | 371 nM | – | – | –
